Measured values published in ChEMBL document CHEMBL1629465, “Efficient synthesis of novel 1,2,4-triazole fused acyclic and 21-28 membered macrocyclic and/or lariat macrocyclic oxaazathia crown compounds with potential antimicrobial activity” (2010).

System: Candida albicans
Assay: Antimicrobial activity against Candida albicans RCMB 005003 at 2.5 mg/ml by agar diffusion technique
Assay type: functional
Details: read-out: DIZ
Outline: (§1)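 Agar well diffusion. Test compounds and reference standard drugs were diluted to 5.0, 2.5 and 1.0 mg/mL and applied to 0.6 cm wells. Inhibition zone beyond the control was scored as 0 (no inhibition), + (0.1–0.5 cm), ++ (0.6–1.0 cm) or +++ (1.0–1.5 cm).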

Compound	zone of inhibition at 2500 µg/mL
S=c1[nH]nc(-c2cccnc2)n1/N=C\c1ccccc1OCCOCCOCCOc1ccccc1/C=N\n1c(-c2cccnc2)n[nH]c1=S	0 mm
OC1COc2ccccc2CNn2c(nnc2-c2cccnc2)SCCCSc2nnc(-c3cccnc3)n2NCc2ccccc2OC1	0 mm

System: Escherichia coli
Assay: Antimicrobial activity against Escherichia coli RCMB 103001 at 5 mg/ml by agar diffusion technique
Assay type: functional
Details: read-out: DIZ
Outline: as §1

Compound	zone of inhibition at 5000 µg/mL
S=c1[nH]nc(-c2cccnc2)n1/N=C\c1ccccc1OCCOCCOCCOc1ccccc1/C=N\n1c(-c2cccnc2)n[nH]c1=S	0 mm
OC1COc2ccccc2CNn2c(nnc2-c2cccnc2)SCCCSc2nnc(-c3cccnc3)n2NCc2ccccc2OC1	0 mm

System: Penicillium italicum
Assay: Antimicrobial activity against Penicillium italicum RCMB 001018 at 5 mg/ml by agar diffusion technique
Assay type: functional
Details: read-out: DIZ
Outline: as §1

Compound	zone of inhibition at 5000 µg/mL
S=c1[nH]nc(-c2cccnc2)n1/N=C\c1ccccc1OCCOCCOCCOc1ccccc1/C=N\n1c(-c2cccnc2)n[nH]c1=S	6 mm
OC1COc2ccccc2CNn2c(nnc2-c2cccnc2)SCCCSc2nnc(-c3cccnc3)n2NCc2ccccc2OC1	0 mm

System: Staphylococcus aureus
Assay: Antimicrobial activity against Staphylococcus aureus RCMB 106001 at 1 mg/ml by agar diffusion technique
Assay type: functional
Details: read-out: DIZ
Outline: as §1

Compound	zone of inhibition at 1000 µg/mL
S=c1[nH]nc(-c2cccnc2)n1/N=C\c1ccccc1OCCOCCOCCOc1ccccc1/C=N\n1c(-c2cccnc2)n[nH]c1=S	0 mm
OC1COc2ccccc2CNn2c(nnc2-c2cccnc2)SCCCSc2nnc(-c3cccnc3)n2NCc2ccccc2OC1	0 mm

System: Pseudomonas aeruginosa
Assay: Antimicrobial activity against Pseudomonas aeruginosa RCMB 102002 at 1 mg/ml by agar diffusion technique
Assay type: functional
Details: read-out: DIZ
Outline: as §1

Compound	zone of inhibition at 1000 µg/mL
S=c1[nH]nc(-c2cccnc2)n1/N=C\c1ccccc1OCCOCCOCCOc1ccccc1/C=N\n1c(-c2cccnc2)n[nH]c1=S	0 mm
OC1COc2ccccc2CNn2c(nnc2-c2cccnc2)SCCCSc2nnc(-c3cccnc3)n2NCc2ccccc2OC1	0 mm

System: Penicillium italicum
Assay: Antimicrobial activity against Penicillium italicum RCMB 001018 at 1 mg/ml by agar diffusion technique
Assay type: functional
Details: read-out: DIZ
Outline: as §1

Compound	zone of inhibition at 1000 µg/mL
S=c1[nH]nc(-c2cccnc2)n1/N=C\c1ccccc1OCCOCCOCCOc1ccccc1/C=N\n1c(-c2cccnc2)n[nH]c1=S	1 mm
OC1COc2ccccc2CNn2c(nnc2-c2cccnc2)SCCCSc2nnc(-c3cccnc3)n2NCc2ccccc2OC1	0 mm

System: Candida albicans
Assay: Antimicrobial activity against Candida albicans RCMB 005003 at 5 mg/ml by agar diffusion technique
Assay type: functional
Details: read-out: DIZ
Outline: as §1

Compound	zone of inhibition at 5000 µg/mL
S=c1[nH]nc(-c2cccnc2)n1/N=C\c1ccccc1OCCOCCOCCOc1ccccc1/C=N\n1c(-c2cccnc2)n[nH]c1=S	1 mm
OC1COc2ccccc2CNn2c(nnc2-c2cccnc2)SCCCSc2nnc(-c3cccnc3)n2NCc2ccccc2OC1	0 mm

System: Candida albicans
Assay: Antimicrobial activity against Candida albicans RCMB 005003 at 1 mg/ml by agar diffusion technique
Assay type: functional
Details: read-out: DIZ
Outline: as §1

Compound	zone of inhibition at 1000 µg/mL
S=c1[nH]nc(-c2cccnc2)n1/N=C\c1ccccc1OCCOCCOCCOc1ccccc1/C=N\n1c(-c2cccnc2)n[nH]c1=S	0 mm
OC1COc2ccccc2CNn2c(nnc2-c2cccnc2)SCCCSc2nnc(-c3cccnc3)n2NCc2ccccc2OC1	0 mm

System: Penicillium italicum
Assay: Antimicrobial activity against Penicillium italicum RCMB 001018 at 2.5 mg/ml by agar diffusion technique
Assay type: functional
Details: read-out: DIZ
Outline: as §1

Compound	zone of inhibition at 2500 µg/mL
S=c1[nH]nc(-c2cccnc2)n1/N=C\c1ccccc1OCCOCCOCCOc1ccccc1/C=N\n1c(-c2cccnc2)n[nH]c1=S	1 mm
OC1COc2ccccc2CNn2c(nnc2-c2cccnc2)SCCCSc2nnc(-c3cccnc3)n2NCc2ccccc2OC1	0 mm

System: Syncephalastrum racemosum
Assay: Antimicrobial activity against Syncephalastrum racemosum RCMB 016001 at 2.5 mg/ml by agar diffusion technique
Assay type: functional
Details: read-out: DIZ
Outline: as §1

Compound	zone of inhibition at 2500 µg/mL
S=c1[nH]nc(-c2cccnc2)n1/N=C\c1ccccc1OCCOCCOCCOc1ccccc1/C=N\n1c(-c2cccnc2)n[nH]c1=S	0 mm
OC1COc2ccccc2CNn2c(nnc2-c2cccnc2)SCCCSc2nnc(-c3cccnc3)n2NCc2ccccc2OC1	0 mm

System: Aspergillus fumigatus
Assay: Antimicrobial activity against Aspergillus fumigatus RCMB 002008 at 2.5 mg/ml by agar diffusion technique
Assay type: functional
Details: read-out: DIZ
Outline: as §1

Compound	zone of inhibition at 2500 µg/mL
S=c1[nH]nc(-c2cccnc2)n1/N=C\c1ccccc1OCCOCCOCCOc1ccccc1/C=N\n1c(-c2cccnc2)n[nH]c1=S	0 mm
OC1COc2ccccc2CNn2c(nnc2-c2cccnc2)SCCCSc2nnc(-c3cccnc3)n2NCc2ccccc2OC1	0 mm

System: Bacillus subtilis
Assay: Antimicrobial activity against Bacillus subtilis RCMB 101001 at 5 mg/ml by agar diffusion technique
Assay type: functional
Details: read-out: DIZ
Outline: as §1

Compound	zone of inhibition at 5000 µg/mL
S=c1[nH]nc(-c2cccnc2)n1/N=C\c1ccccc1OCCOCCOCCOc1ccccc1/C=N\n1c(-c2cccnc2)n[nH]c1=S	0 mm
OC1COc2ccccc2CNn2c(nnc2-c2cccnc2)SCCCSc2nnc(-c3cccnc3)n2NCc2ccccc2OC1	6 mm

System: Pseudomonas aeruginosa
Assay: Antimicrobial activity against Pseudomonas aeruginosa RCMB 102002 at 2.5 mg/ml by agar diffusion technique
Assay type: functional
Details: read-out: DIZ
Outline: as §1

Compound	zone of inhibition at 2500 µg/mL
S=c1[nH]nc(-c2cccnc2)n1/N=C\c1ccccc1OCCOCCOCCOc1ccccc1/C=N\n1c(-c2cccnc2)n[nH]c1=S	0 mm
OC1COc2ccccc2CNn2c(nnc2-c2cccnc2)SCCCSc2nnc(-c3cccnc3)n2NCc2ccccc2OC1	0 mm

System: Bacillus subtilis
Assay: Antimicrobial activity against Bacillus subtilis RCMB 101001 at 2.5 mg/ml by agar diffusion technique
Assay type: functional
Details: read-out: DIZ
Outline: as §1

Compound	zone of inhibition at 2500 µg/mL
S=c1[nH]nc(-c2cccnc2)n1/N=C\c1ccccc1OCCOCCOCCOc1ccccc1/C=N\n1c(-c2cccnc2)n[nH]c1=S	0 mm
OC1COc2ccccc2CNn2c(nnc2-c2cccnc2)SCCCSc2nnc(-c3cccnc3)n2NCc2ccccc2OC1	6 mm

System: Syncephalastrum racemosum
Assay: Antimicrobial activity against Syncephalastrum racemosum RCMB 016001 at 1 mg/ml by agar diffusion technique
Assay type: functional
Details: read-out: DIZ
Outline: as §1

Compound	zone of inhibition at 1000 µg/mL
S=c1[nH]nc(-c2cccnc2)n1/N=C\c1ccccc1OCCOCCOCCOc1ccccc1/C=N\n1c(-c2cccnc2)n[nH]c1=S	0 mm
OC1COc2ccccc2CNn2c(nnc2-c2cccnc2)SCCCSc2nnc(-c3cccnc3)n2NCc2ccccc2OC1	0 mm

System: Staphylococcus aureus
Assay: Antimicrobial activity against Staphylococcus aureus RCMB 106001 at 5 mg/ml by agar diffusion technique
Assay type: functional
Details: read-out: DIZ
Outline: as §1

Compound	zone of inhibition at 5000 µg/mL
S=c1[nH]nc(-c2cccnc2)n1/N=C\c1ccccc1OCCOCCOCCOc1ccccc1/C=N\n1c(-c2cccnc2)n[nH]c1=S	1 mm
OC1COc2ccccc2CNn2c(nnc2-c2cccnc2)SCCCSc2nnc(-c3cccnc3)n2NCc2ccccc2OC1	0 mm

System: Aspergillus fumigatus
Assay: Antimicrobial activity against Aspergillus fumigatus RCMB 002008 at 1 mg/ml by agar diffusion technique
Assay type: functional
Details: read-out: DIZ
Outline: as §1

Compound	zone of inhibition at 1000 µg/mL
S=c1[nH]nc(-c2cccnc2)n1/N=C\c1ccccc1OCCOCCOCCOc1ccccc1/C=N\n1c(-c2cccnc2)n[nH]c1=S	0 mm
OC1COc2ccccc2CNn2c(nnc2-c2cccnc2)SCCCSc2nnc(-c3cccnc3)n2NCc2ccccc2OC1	0 mm

System: Staphylococcus aureus
Assay: Antimicrobial activity against Staphylococcus aureus RCMB 106001 at 2.5 mg/ml by agar diffusion technique
Assay type: functional
Details: read-out: DIZ
Outline: as §1

Compound	zone of inhibition at 2500 µg/mL
S=c1[nH]nc(-c2cccnc2)n1/N=C\c1ccccc1OCCOCCOCCOc1ccccc1/C=N\n1c(-c2cccnc2)n[nH]c1=S	0 mm
OC1COc2ccccc2CNn2c(nnc2-c2cccnc2)SCCCSc2nnc(-c3cccnc3)n2NCc2ccccc2OC1	0 mm

System: Bacillus subtilis
Assay: Antimicrobial activity against Bacillus subtilis RCMB 101001 at 1 mg/ml by agar diffusion technique
Assay type: functional
Details: read-out: DIZ
Outline: as §1

Compound	zone of inhibition at 1000 µg/mL
S=c1[nH]nc(-c2cccnc2)n1/N=C\c1ccccc1OCCOCCOCCOc1ccccc1/C=N\n1c(-c2cccnc2)n[nH]c1=S	0 mm
OC1COc2ccccc2CNn2c(nnc2-c2cccnc2)SCCCSc2nnc(-c3cccnc3)n2NCc2ccccc2OC1	1 mm

System: Escherichia coli
Assay: Antimicrobial activity against Escherichia coli RCMB 103001 at 1 mg/ml by agar diffusion technique
Assay type: functional
Details: read-out: DIZ
Outline: as §1

Compound	zone of inhibition at 1000 µg/mL
S=c1[nH]nc(-c2cccnc2)n1/N=C\c1ccccc1OCCOCCOCCOc1ccccc1/C=N\n1c(-c2cccnc2)n[nH]c1=S	0 mm
OC1COc2ccccc2CNn2c(nnc2-c2cccnc2)SCCCSc2nnc(-c3cccnc3)n2NCc2ccccc2OC1	0 mm

System: Escherichia coli
Assay: Antimicrobial activity against Escherichia coli RCMB 103001 at 2.5 mg/ml by agar diffusion technique
Assay type: functional
Details: read-out: DIZ
Outline: as §1

Compound	zone of inhibition at 2500 µg/mL
S=c1[nH]nc(-c2cccnc2)n1/N=C\c1ccccc1OCCOCCOCCOc1ccccc1/C=N\n1c(-c2cccnc2)n[nH]c1=S	0 mm
OC1COc2ccccc2CNn2c(nnc2-c2cccnc2)SCCCSc2nnc(-c3cccnc3)n2NCc2ccccc2OC1	0 mm

System: Aspergillus fumigatus
Assay: Antimicrobial activity against Aspergillus fumigatus RCMB 002008 at 5 mg/ml by agar diffusion technique
Assay type: functional
Details: read-out: DIZ
Outline: as §1

Compound	zone of inhibition at 5000 µg/mL
S=c1[nH]nc(-c2cccnc2)n1/N=C\c1ccccc1OCCOCCOCCOc1ccccc1/C=N\n1c(-c2cccnc2)n[nH]c1=S	0 mm
OC1COc2ccccc2CNn2c(nnc2-c2cccnc2)SCCCSc2nnc(-c3cccnc3)n2NCc2ccccc2OC1	0 mm

System: Syncephalastrum racemosum
Assay: Antimicrobial activity against Syncephalastrum racemosum RCMB 016001 at 5 mg/ml by agar diffusion technique
Assay type: functional
Details: read-out: DIZ
Outline: as §1

Compound	zone of inhibition at 5000 µg/mL
S=c1[nH]nc(-c2cccnc2)n1/N=C\c1ccccc1OCCOCCOCCOc1ccccc1/C=N\n1c(-c2cccnc2)n[nH]c1=S	0 mm
OC1COc2ccccc2CNn2c(nnc2-c2cccnc2)SCCCSc2nnc(-c3cccnc3)n2NCc2ccccc2OC1	0 mm

System: Pseudomonas aeruginosa
Assay: Antimicrobial activity against Pseudomonas aeruginosa RCMB 102002 at 5 mg/ml by agar diffusion technique
Assay type: functional
Details: read-out: DIZ
Outline: as §1

Compound	zone of inhibition at 5000 µg/mL
S=c1[nH]nc(-c2cccnc2)n1/N=C\c1ccccc1OCCOCCOCCOc1ccccc1/C=N\n1c(-c2cccnc2)n[nH]c1=S	0 mm
OC1COc2ccccc2CNn2c(nnc2-c2cccnc2)SCCCSc2nnc(-c3cccnc3)n2NCc2ccccc2OC1	0 mm
